Source: PubChem BioAssay (several laboratories)
This is a sample that favours compounds with a hit; in the whole collection about 1.9% have one here.
bovine MsrA act = bovine methionine sulfoxide reductase A activation; activation, % at 10.6 µM; 360,000 compounds, 0.3% hits; AID 602163; purified bovine MsrA, absorbance read-out; in the data active means activation above about 7.5%;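 further: 0% = vehicle and 100% = reference activator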
aDG glyco act = increases alpha dystroglycan glycosylation | 360,000 compounds, 0.22% hits | activation, % at 10 µM | Pro5-aDG cells, alpha-DG glycosylation AlphaScreen (IIH6); 0% Pro5, 100% B10-LARGE cell signal;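 active means activation of at least 8% versus controls, or a plate z-score of at least 8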;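 further: Pro5 are CHO cells carrying HIG-tagged alpha-DG that lacks glycosylation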
MsrA inhibitor = bovine MsrA inhibition. inhibition, % at 15.5 µM. 360,000 compounds, 0.75% hits. AID 651718. purified bovine MsrA, absorbance read-out;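 further: 0% = vehicle wells with enzyme and 100% = reference inhibitor wells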
UCH37 inh = inhibitors of human deubiquitinating enzyme UCH37. Q9Y5K5. purified proteasome/UCH37, Ub-AMC cleavage fluorescence. inhibition, % (no concentration beside the values). 330,000 compounds, 0.33% hits. AID 588478;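 active means mean inhibition over replicate wells above about 20%, limit read from the data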;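 further: 0% = compound-free wells with enzyme and 100% = wells lacking proteasome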
Target sequence (Q9Y5K5 whole entry, looked up): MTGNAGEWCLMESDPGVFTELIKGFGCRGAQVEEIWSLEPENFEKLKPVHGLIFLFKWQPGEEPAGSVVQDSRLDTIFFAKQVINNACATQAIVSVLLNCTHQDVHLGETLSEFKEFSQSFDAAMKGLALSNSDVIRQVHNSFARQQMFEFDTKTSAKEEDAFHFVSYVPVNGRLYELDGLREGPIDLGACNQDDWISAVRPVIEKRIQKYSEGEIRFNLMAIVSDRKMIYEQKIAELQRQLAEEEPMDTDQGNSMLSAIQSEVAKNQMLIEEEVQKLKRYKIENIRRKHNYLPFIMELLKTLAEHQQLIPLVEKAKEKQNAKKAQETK
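Signal – fluorescence, ex 355 nm, em 460 nm · System – Proteasome-bound UCH37 · Input – 0.15 nM proteasome as dispensed · Timing – 30 min preincubation with enzyme, 25 min cleavage at room temperature · Read-out basis – percent inhibition of cleavage signal versus uninhibited and no-proteasome wells · Medium – Tris-HCl pH 7.4 with ATP-MgCl2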
Vif imaging = HIV Vif inhibition; HEK293T cells, Vif self-association by quenched fluorescence, imaging, 24 h; inhibition, % at 7.49 µM; 340,000 compounds, 0.35% hits; AID 602346; in the data active means inhibition above about 50%, passing the limit was not always enough
N-glyco inh = N-linked glycosylation inhibition; 360,000 compounds, 0.23% hits; reporter increase, % at 12.5 µM; D54 ERlucT glycosylation luciferase reporter, 24 h; percent of 100 nM tunicamycin response;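 active means mean luciferase reporter signal, scaled so untreated is 0 and the glycosylation-blocking control 100, at or above a set limit in every replicate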;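 further: luciferase carries N-glycosylation sites so blocking glycosylation raises the light; 0% = median of neutral control wells and 100% = median of 100 nM tunicamycin wells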
MsrA inh confirm = bovine MsrA inhibition, confirmed; shares compounds with MsrA inhibitor; purified bovine MsrA, absorbance read-out; AID 651822; inhibition, % at 15.5 µM; 2,300 compounds, 41% hits;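 further: coupled to thioredoxin reductase with NADPH and selenocystamine and DMSO as substrate; 0% = vehicle only and 100% = full effect of reference inhibitor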
The depositor's hits bear a star; i = inactive; x = no result shown. Unless noted, no stated cut-off is given here; in the data, active means inhibition above about 4.5%; inactive means the rest.

SMILES	bovine MsrA act	aDG glyco act	MsrA inhibitor	UCH37 inh	Vif imaging	N-glyco inh	MsrA inh confirm
Cc1ccc(/C=N\NC(=O)/C(=C\Nc2nccc(C)n2)NC(=O)c2ccccc2)cc1	-3	0	5.9*	x	2	-3	6.0*
Cc1ccc(/C=C/C(=O)Nc2nccs2)o1	-5	0	5.5*	9	-8	1	7.8*
O=C(N/N=C/c1ccc[nH]1)c1c[nH]c2ccccc12	-12	0	5.8*	x	2	2	4
CCOc1ccc(C=NNC(=O)c2cc3c(OC)cccc3[nH]2)cc1	x	x	x	-124	x	x	x
Cc1nnc(N/N=C\c2ccc(-c3cccc(C(=O)O)c3)o2)n1N	3	1	5.0*	x	5	6	6.0*
CN(C)c1ccc(C=NN=C2SC(CC(=O)O)C(=O)N2c2ccc(O)cc2)cc1 (configuration not stated)	x	x	x	-243	x	x	x
COc1ccc(C(=O)NCC(=O)NN=Cc2cn(C)c3ccccc23)cc1OC	x	x	x	5	x	x	x
C/C(=N\O)C(C)/[N+]([O-])=C/c1nc(C)c(C)n1O (configuration not stated)	-11	0	5.2*	x	x	0	4
Cc1cccc(N=Nc2cn[nH]c2-c2ccco2)c1	-8	0	1	5	-1	-1	x
O=C1C(=O)N(CCCN2CCOCC2)C(c2ccc([N+](=O)[O-])cc2)/C1=C(/O)c1ccc2c(c1)OCO2 (configuration not stated)	-4	0	5.7*	14	10	1	3
COc1ccc(/C=N/NC(=O)c2cnccn2)cc1O	-6	0	4.8*	x	25	0	4.8*
COc1ccccc1C(=O)Nc1ccc(NC(=O)c2ccco2)cn1	-1	0	1	-5	17	-2	x
CC(CC(=O)Nc1cc(C)ccn1)=NNC(=O)c1ccc(C)cc1	x	x	x	3	x	x	x
O=C(Nc1ccc2nc(-c3ccco3)[nH]c2c1)c1ccco1	-3	0	5.1*	10	6	4	4
Cc1cc(NC(=O)c2sc(Nc3ccc(F)cc3)nc2N)no1	-5	0	1	x	2	-1	x
O=C(N/N=C/c1ccc(Br)s1)c1ccccn1	-2	0	6.0*	x	-3	-10	7.0*
CN(C)C=NC(=S)Nc1ccc(F)cc1	x	x	x	5	x	x	x
CN(C)C(=O)COc1ccc2cc(-c3ccccc3)c(=O)oc2c1	-3	0	4.7*	i	5	-1	3
COc1ccc(C(=O)NN=Cc2ccc(OC)c(CSc3ccccn3)c2)cc1	x	x	x	5	x	x	x
COc1ccc(NC(=O)CON=C2CCCc3nonc32)cc1	x	x	x	4	x	x	x
COCCNC(=O)C(=O)NN=Cc1cccs1	x	x	x	6	x	x	x
CCN(CC)c1ccc(/C=N/NC(=O)CCC(=O)NCc2ccccc2)c(O)c1	-17	1	4.7*	x	4	-10	4.8*
O=[N+]([O-])c1ccc(C=NNc2ccnc3cc(Cl)ccc23)o1	x	x	x	6	x	x	x
CCOc1cc2[nH]c(=O)n(CCCCC(=O)NC3CCCCCC3)c(=O)c2cc1OCC	-5	0	-1	-8	4	0	x
O=C(O)c1cccc(Cn2c(Cl)c(/C=N/NC(=O)c3ccccc3O)sc2=O)c1	-15	0	5.0*	x	-11	2	4
SMILES	bovine MsrA act	aDG glyco act	MsrA inhibitor	UCH37 inh	Vif imaging	N-glyco inh	MsrA inh confirm
O=C(Nc1nc2ccccc2s1)c1ccc(N2CCCCC2)c([N+](=O)[O-])c1	-1	0	4.7*	11	1	-12	2
CCc1noc(C)c1C(=O)Nc1nc(-c2ccc(F)cc2)c(C)s1	-4	1	9.5*	3	-21	-2	8.7*
O=C(N/N=C/C=C/c1ccc2c(c1)OCO2)C(O)c1ccccc1 (configuration not stated)	-7	0	6.7*	x	1	-3	4.8*
Cn1c(=N)n(CC(=O)c2ccccc2)c2ccccc21	-5	2	-2	3	5	-18	x
Cc1ccc(-n2c(=S)sc3c(=O)n(-c4ccc(F)cc4)c(SCC(=O)O)nc32)cc1C	-6	0	5.3*	7	-12	1	2
C=C(C)CN(CC)C(=O)CSc1nc2ncc(Cl)cc2[nH]1	-2	0	1	3	-1	1	x
COc1cccc(-n2c(=O)c3ccccc3n3c(=S)[nH]nc23)c1	3	0	2	5	23	-1	x
CCc1noc(C)c1C(=O)Nc1nc2c(C)cccc2s1	-3	0	2	0	-5	2	x
Clc1ccc(Cn2cc(C=Nn3cnnc3)c3ccccc32)cc1	x	x	x	2	x	x	x
COc1ccccc1/C=C/C=N/NC(=O)c1cnccn1	-5	0	7.1*	x	36	-1	5.4*
CCN1CCCC1CNC(=O)Cn1nc(C)n2c(cc3cc(F)ccc32)c1=O (configuration not stated)	-8	0	25*	-11	0	0	0
COc1ccc(-c2cc(=O)oc3cc(OCC(=O)NCC4CCC(C(=O)O)CC4)ccc23)cc1 (configuration not stated)	4	0	4.9*	-7	-1	-1	3
O=C(O)CCNC(=O)/C(=C/C=C/c1ccccc1)NC(=O)c1ccccc1	-5	0	5.5*	12	0	0	3
CSc1nc2nccc(-c3ccc(Cl)cc3)n2n1	-7	0	-1	3	-1	3	x
CC(=O)c1ccc(-c2ccccc2C2=CC(=O)CC(C)(C)C2=O)cc1	x	x	2	x	x	x	x
CCn1ncc([N+](=O)[O-])c1C(=O)Nc1c(C)cccc1C	-4	0	14*	4	-4	2	6.7*
CCCCNC(=S)N(C)N=Cc1sc(N2CCCCC2)nc1-c1cccs1	x	x	x	1	x	x	x
COc1cc(C=NNC(=O)c2ccc(-c3ccccc3)cc2)cc(OC)c1O	x	x	x	0	x	x	x
Cn1cnnc1SCC(=O)NN=Cc1ccc(OCC(N)=O)cc1	x	x	x	4	x	x	x
COc1cc(/C=N/N(C)c2ccccc2)ccc1O	-1	0	5.3*	x	3	-5	4
CC12CCC(=O)N1C(C(=O)NCCN1C(=O)S/C(=C\c3ccc(OC(F)F)cc3)C1=O)CS2 (configuration not stated)	-9	0	2	5	-5	1	x
CCOC(=O)C1CCN(C(=O)c2cc(S(=O)(=O)N(C)C)ccc2N2CCCC2)CC1	0	0	0	8	1	-2	x
COc1cc(/C=C2/C(=O)N(c3ccc([N+](=O)[O-])cc3)N=C2N2CCOCC2)ccc1O	-3	0	4.7*	8	-1	0	4.6*
CN(C)S(=O)(=O)N1CCC(Oc2cccc(C(=O)NC3CCCCC3)c2)CC1	-1	1	1	4	-7	-4	x
O=C(/C=C/c1ccccc1[N+](=O)[O-])Nc1ccc(S(=O)(=O)Nc2ncccn2)cc1	-5	0	2	6	x	x	x
O=Cc1cn(-c2ccccc2)nc1-c1cccnc1	-8	0	11*	0	8	2	4
NC(=O)NC(=O)C[n+]1cccc(C=NO)c1	x	x	x	0	x	x	x
CC(C)(C)c1cc(C(=O)NN=Cc2ccncc2)n[nH]1	x	x	x	4	x	x	x
O=C(O)CNC(=O)CC1S/C(=N/N=C/c2ccccc2O)NC1=O (configuration not stated)	-7	0	7.5*	x	0	0	4
Cn1cccc1C=NNC(=O)Cc1ccc(Br)c2ccccc12	x	x	x	-1	x	x	x
